Screens from PubChem.
Rows were chosen to be rich in hits. Some 2.2% of all compounds tested hit in one or more screens of this group.
ASAP1 inh – blocks human ASAP1-stimulated Arf1 GTP hydrolysis | Q9ULH1 | GDP FP detection | inhibition, % at 16.5 µM | 360,000 tested, 0.19% active; in the data active = inhibition above about 25%
Target sequence (Q9ULH1 325-724 limits assumed): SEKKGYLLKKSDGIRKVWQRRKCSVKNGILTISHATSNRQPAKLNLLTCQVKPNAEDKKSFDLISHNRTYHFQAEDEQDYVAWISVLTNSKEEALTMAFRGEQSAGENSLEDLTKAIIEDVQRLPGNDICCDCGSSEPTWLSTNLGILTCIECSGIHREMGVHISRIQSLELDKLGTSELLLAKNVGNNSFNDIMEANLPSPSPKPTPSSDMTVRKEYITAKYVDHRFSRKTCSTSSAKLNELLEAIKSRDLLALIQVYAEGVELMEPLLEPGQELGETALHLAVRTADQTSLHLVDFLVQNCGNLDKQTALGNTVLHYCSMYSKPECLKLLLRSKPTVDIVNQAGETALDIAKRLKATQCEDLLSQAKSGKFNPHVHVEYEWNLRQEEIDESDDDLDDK
ARFGAP1 inh – inhibitors of rat ARFGAP1. Arfgap1-stimulated ARF1 GTP hydrolysis, GDP FP detection. inhibition, % at 16.5 µM. 360,000 tested, 0.26% active. AID 651572;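 active = inhibition above a per-plate limit, mean inhibition of low control wells plus 3 SD, cut at about 25% in these data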
Target sequence (Q62848 1-136 limits assumed): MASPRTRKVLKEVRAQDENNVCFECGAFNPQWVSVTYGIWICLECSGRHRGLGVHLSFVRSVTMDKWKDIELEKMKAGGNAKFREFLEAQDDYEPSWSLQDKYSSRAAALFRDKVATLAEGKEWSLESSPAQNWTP
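Material: rat Arfgap1 catalytic domain, aa 1-136; also added: human ARF1(Δ1-17)-GTP substrate; compound dosing: one concentration, 16.5 µM, DMSO 1.26%; incubation: GTP hydrolysis reaction 2 h at 25 °C; measured by: Tracer-displacement fluorescence polarization with EDTA stop, 620/688 nm; evaluation: % inhibition from polarization; repeats: one replicate per compound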
NRP1-CendR mod – NRP-1/CendR interaction modulation; inhibition, % at 25 µM; O14786; 360,000 tested, 0.85% active; AID 602438; FAM-RPARPAR peptide binding to NRP-1, fluorescence polarization;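 active = inhibition or corrected inhibition above about 18%, plus a signal ratio from 0.5 to 1.5, limit read from the data, passing the limit was not always enough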
Granule exo inh – blocks lytic granule exocytosis | inhibition, % at 10 µM | TALL-104 LAMP-1 surface exposure, flow cytometry; cells stimulated with thapsigargin and PMA | AID 651702 | 360,000 tested, 0.66% active;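 active = inhibition above about 55%, limit read from the data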
V-ATPase pH – yeast V-ATPase proton transport regulation by pHLuorin; S. cerevisiae, pHLuorin cytosolic pH fluorescence; response, % at 10 µM; 350,000 tested, 0.37% active; in the data active = response mostly above about 7.3%, no sharp cut-off; inactive = mostly below about 5.4%; also: actives read high
Granule exo CP1 – blocks lytic granule exocytosis; inhibition, % at 10 µM; 1,500 tested, 11% active; TALL-104 cells, LAMP-1 externalization, flow cytometry; stimulated with PMA plus thapsigargin; shares compounds with Granule exo inh; in the data active = inhibition above about 60%
A number is an active result; . = inactive; / = not tested or not shown.

SMILES | ASAP1 inh | ARFGAP1 inh | NRP1-CendR mod | Granule exo inh | V-ATPase pH | Granule exo CP1
CCC(C)Nc1nc(-c2cccc(OC)c2O)nc2ccccc12 (centres undefined) | . | . | . | 76 | . | 107
O=c1ccnc(SCc2ccccc2Cl)[nH]1 | . | . | . | . | . | /
c1ccc(CNCCC(Cc2ccccc2)c2ccco2)cc1 (centres undefined) | . | . | . | 72 | . | .
CCOC(=O)C1CCCN(C(=O)c2cccc(S(=O)(=O)N(C)c3ccc(OC)cc3)c2)C1 (centres undefined) | . | . | . | . | . | /
CCN(CC)S(=O)(=O)c1ccc(N2CCCC2)c(NC(=O)Cc2ccc(OC)cc2)c1 | . | . | . | . | . | /
O=c1c2ccccc2sn1-c1ccccc1 | . | . | . | 99 | . | 105
COc1ccc(Nc2c3c(nc4ccc(C)cc24)CCC3)cc1 | . | . | . | . | . | /
Cn1c(=O)oc2cc(S(=O)(=O)Nc3ccc(Cl)cc3)ccc21 | . | . | . | . | . | /
COC(=O)[C@]12C[C@H](CC(=O)NCC3CCCCC3)C(=O)N(Cc3ccccc3)C1=C[C@H](C1CCCC1)O[C@@H]2C | . | . | / | / | / | /
CC1=C(C(=O)N(C)C)CC(CC(=O)NC2CCCCC2)C(=O)N1Cc1ccccc1 (centres undefined) | . | . | . | . | . | /
O=C1S/C(=C\c2ccc(N3CCOCC3)o2)C(=O)N1c1ccccc1 | . | . | . | 68 | . | .
Cc1noc(C)c1S(=O)(=O)N(C)C[C@H]1Oc2c(NC(=O)Nc3ccccc3)cccc2C(=O)N([C@H](C)CO)C[C@@H]1C | . | . | . | 65 | . | .
CC(CCc1ccccn1)(CCc1ccccn1)C(=O)c1ccccc1 | . | . | . | . | . | /
CCOC(=O)C1(CCOc2ccccc2)CCN(CCCn2cccn2)CC1 | . | . | . | 59 | . | .
Cc1ccc(C(=O)NCCc2ccc(S(=O)(=O)N3CCCC3)cc2)cc1 | . | . | . | 64 | . | .
Cc1cc(NC(=O)CCS(=O)(=O)c2nc(-c3ccccc3)cc(C(F)(F)F)n2)no1 | . | . | . | . | . | /
O=C(c1ccc(Cl)cc1)C(CN1CCCC1)c1ccccc1 (centres undefined) | . | . | . | 59 | . | .
COc1ccc(C2CC(=O)Oc3c(C(CCN4CCCC(C)C4)c4ccc(N(C)C)cc4)c(OC)cc(OC)c32)cc1 (centres undefined) | . | . | . | 72 | . | .
COc1cccc(C(C(=O)NC2CCCCC2)N(C(=O)c2ccco2)c2ccccc2OC)c1 (centres undefined) | . | . | . | 89 | . | .
COc1ccc(CNC(=O)CCNS(=O)(=O)c2ccc(NC(C)=O)cc2)cc1OC | . | . | . | . | . | /
CCOc1ccccc1CNC(c1ccccc1)c1ccccc1 | . | . | . | 59 | . | .
O=C(Nc1ccccc1N1CCCCC1)c1cccc(OC(F)F)c1 | . | . | . | 99 | . | .
COCCCN1C(=O)C(CC(=O)NCCCN(C)C)CC(C(=O)N2CCOCC2)=C1C (centres undefined) | . | . | . | . | / | /
Nc1c(Cl)cc(-c2csc(NC(CO)c3nc4ccccc4n3CCOCCO)n2)cc1Cl (centres undefined) | . | . | . | 70 | . | .
CC(C)Cc1ccc(C(C)CC2=CCC(CN(C)C)C2=O)cc1 (centres undefined) | . | . | . | 66 | . | .
SMILES | ASAP1 inh | ARFGAP1 inh | NRP1-CendR mod | Granule exo inh | V-ATPase pH | Granule exo CP1
COc1ccccc1Cc1c(-c2ccc(F)cc2)nc2c3ccccc3ccn12 | . | . | / | / | / | /
COc1cc(Nc2cc(C)n(-c3cc(OC)cc(OC)c3)c(=O)c2)cc(OC)c1 | . | . | / | / | / | /
COc1ccc(COc2ccc3c(C)cc(=O)oc3c2)cc1 | . | . | . | 75 | . | .
c1ccc(-c2ccncn2)cc1 | . | . | . | . | . | /
CCOC(=O)c1cc(-c2cccc([N+](=O)[O-])c2)on1 | . | . | . | 66 | . | .
CSc1ncc(Cl)c(C(=O)Nc2cccnc2)n1 | . | . | . | 79 | . | .
COC(=O)c1c(NC(=O)c2ccccc2OC)sc(C(=O)N2CCOCC2)c1C | . | . | . | 68 | . | .
COc1cccc(O)c1CN1CCC(C(=O)Nc2ccc(-c3cccc(C)c3)cc2)CC1 | . | . | . | 66 | . | .
Cc1ccccc1-c1ccc2c(c1)[C@@H]1C[C@H]3[C@@H](CN1CC2)[C@H](C)OC(c1ccccc1)N3C (some centres undefined) | . | . | / | / | / | /
CCN(CC)CCNC(=O)c1ccc(NC(=O)c2cccc(S(=O)(=O)Nc3ccc(C)cc3)c2)cc1 | . | . | . | . | . | /
CC(=O)Nc1cncc(-c2cccc(C(=O)N3CCOCC3)c2)n1 | . | . | . | . | / | /
CCN(CC)CCSc1nnc2c3cc(C)ccc3n(Cc3ccccc3)c2n1 | . | . | . | 64 | . | .
COc1cccc(CN2C(=O)C(C)N(C(=O)c3c(F)cccc3F)c3ccccc32)c1 (centres undefined) | . | . | . | 56 | . | .
CN1CCN(CC(O)COC(c2ccc(Cl)cc2)c2ccc(Cl)cc2)CC1 (centres undefined) | . | . | . | 57 | . | .
CCN(CC)S(=O)(=O)c1ccc(=O)n(CC(=O)N2CCCc3cc(C)ccc32)c1 | . | . | . | . | . | /
CCOc1ccccc1N(C(=O)c1ccco1)C(C(=O)NC1CCCC1)c1cccs1 (centres undefined) | . | . | . | 60 | . | .
C[C@@H]1CN([C@@H](C)CO)C(=O)c2cc(NC(=O)Nc3ccc4c(c3)OCO4)ccc2O[C@H]1CN(C)S(=O)(=O)c1cn(C)cn1 | . | . | . | 64 | . | .
CCC(=O)Nc1nonc1-c1nc2ccccc2n1CCC(C)C | . | . | . | 63 | . | .
COCCNc1nc(NCCOC)c2sc(-c3ccccc3)cc2n1 | . | . | . | . | / | /
COc1ccc(CNC(=O)C23CN(Cc4ccccc4)CC2C(c2ccc([N+](=O)[O-])cc2)=NO3)cc1 (centres undefined) | . | . | . | . | . | /
CCCCn1c(N2CCC(Cc3ccccc3)CC2)nc2c1c(=O)[nH]c(=O)n2C | . | . | . | 88 | . | .
COc1cccc(OC)c1C(=O)Oc1ccc2c(c1)O/C(=C\c1ccncc1)C2=O | . | . | . | 60 | . | .
CC(NC(=O)CN1C(=O)NC2(CCc3ccccc32)C1=O)c1ccccc1 (centres undefined) | . | . | . | . | . | /
CCOC(=O)C1CCN(Cc2ccc(OCc3ccccc3)c(OC)c2)CC1 | / | / | . | . | . | /
CC1CC1C(=O)OCC(=O)Nc1ccc(Cl)cn1 (centres undefined) | . | . | . | . | . | /
O=C(c1cccc(C(F)(F)F)c1)N1CCC(=O)N(C(CO)Cc2ccccc2)CC1 (centres undefined) | . | . | . | 80 | . | .
